In PMC8054679 (Analytical biochemistry, 2020):
“Also recorded” adds a separate entry of the source.

Key:
[1] = tested on: Hsp70-CHIP interaction (myc-LgBiT-IEEVD / SmBiT-CHIP-FLAG); format: cell-based; settings: for effect on NanoBiT luminescence, single dose: 5 μM, 6 hours, mean ± SD (n=3)
Outline: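 Stable reporter cells induced overnight with dox 100 μg/mL in 96-well plates. Peptides (DMSO-dissolved) given at 10 µM for 1 h; small-molecule inhibitors given at 5 µM for 6 h. Live-cell substrate added in Opti-Mem, 5 min dark at room temperature, then read at 500 ms integration. Uninduced background subtracted; normalized to DMSO control as percent; mean ± SD, n=3.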

Hsp70 = test: Western blot of lysate protein levels: Hsp70; format: cell-based; settings: compared to vehicle; western blot of treated NanoBiT cells
Outline: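 Reporter cells dox-induced overnight, then given test compound for 6 h. Inputs denatured 5 min at 95 °C. Blots blocked 1 h, primary antibody 1:1000 overnight at 4 °C, secondary 1:10000 for 1 h.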

[2] = tested on: NanoBiT reporter components (myc-LgBiT-IEEVD, SmBiT-CHIP-FLAG); test: Western blot of lysate protein levels: NanoBiT reporter components; format: cell-based; settings: anti-myc or anti-FLAG
[3] = tested on: dox-inducible NanoBiT reporter in NanoBiT cells; test: NanoBiT luminescence assay of dox-dependence and signal stability; format: cell-based; settings: dox 100 μg/mL, 24 hours
Outline: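 HEK293 Flp-In T-REx cells electroporated with a bicistronic myc-LgBiT-IEEVD/SmBiT-CHIP-FLAG vector plus pOG44, selected with 100 µg/mL hygromycin, and cloned. Cells cultured in 96-well plates ±dox 100 μg/mL for 24 h. Live-cell furimazine substrate added in Opti-Mem, 5 min dark at room temperature, then read at 500 ms integration. Uninduced-cell background subtracted; mean ± SD, n=3.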

CHIP TPR domain = settings: cited from earlier work

## CO[C@H]1/C=C\C=C(/C)C(=O)NC2=CC(=O)C(NCCN(C)C)=C(C[C@@H](C)C[C@H](OC)[C@H](O)[C@@H](C)/C=C(\C)[C@@H]1OC(N)=O)C2=O [17-DMAG, 17-dimethylaminoethylamino-17-demethoxygeldanamycin]
[1]; percent of DMSO control
  effect on NanoBiT luminescence, single dose: reduced the luminescence
Hsp70
  total abundance of Hsp70 in the lysate: increased the total abundance of Hsp70 in the lysate; also recorded: induces Hsp70 levels

## CCn1c(=O)/c(=C2\Sc3cc(Cl)ccc3N2C)s/c1=C\c1scc[n+]1Cc1ccccc1.[Cl-] [JG-98]
[1]; percent of DMSO control
  effect on NanoBiT luminescence, single dose: reduced luminescence
[2]
  stability/expression of NanoBiT reporter components: partially destabilized both components of the NanoBiT reporter

## CCn1c(=O)/c(=C2\SCCN2C)s/c1=C\c1scc[n+]1Cc1ccccc1.[Cl-] [JG-258]
[1]; percent of DMSO control
  effect on NanoBiT luminescence, single dose: but not an inactive control, JG-258, reduced luminescence

## C[C@H]1c2cccc(O)c2C(=O)C2=C(O)[C@]3(O)C(=O)C(C(N)=O)=C(O)[C@@H](N(C)C)[C@@H]3[C@@H](O)[C@@H]21 [dox, doxycycline]
[3]; mean ± SD (n=3)
  luminescence with dox: 47300 ± 1270 RLU
[3]; n=3
  fold increase of luminescence compared to control without dox: 31 fold
[2]
  stability/expression of NanoBiT reporter components: both reporter components were expressed in response to dox, with little background

## Ac-LWWPD
[1]; discussion statement, peptide without CPP
  efficacy in the NanoBiT assay: no efficacy
CHIP TPR domain; in vitro, see Figure 1 (FP, adapted from ref 21)
  affinity for CHIP in vitro: sub-micromolar affinity

## LWWPD
CHIP TPR domain; FP, peptide in vitro, fold better than IEEVD
  binding to CHIP's purified TPR domain relative to IEEVD: at least 10 fold

## R9-LWWPD
[1]; 10 μM peptide, 1 hour, normalized to DMSO control, n=3
  reduction of NanoBiT luminescence: approximately 40%
[1]; 10 μM, 1 hour, percent of DMSO control, n=3
  effect on NanoBiT luminescence, peptides, single dose: cell active inhibitor
